The nature of data set [1]: Selectivity index, ratio of IC50 for mouse J774 cells to IC50 for Leishmania pifanoi […] axenic amastigotes. As to conditions: read-out: Ratio IC50. The format is toxicity.
Data set [2] relates to Leishmania pifanoi. Nature of the data set: Antileishmanial activity against Leishmania pifanoi […] axenic amastigotes incubated for 96 hrs by MTT assay. It counts as functional, organism-based. A digest of the protocol: (§1)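 Parasites washed in HBSS-Glc and resuspended at 2×10^6 cells/ml in fresh growth medium with compound at 0.78-50.0 µM. Promastigotes grown in RPMI 1640-modified medium + 10% HIFCS, 72 h at 26 °C; axenic amastigotes in medium 199 + 20% HIFCS + 50 µg/ml hemin, 96 h at 32 °C. MTT 0.5 mg/ml for 2 h, formazan dissolved in SDS (5% final), absorbance 590 nm. Triplicates, ≥2 experiments, IC50 computed.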
(Tetrazolium dyes change colour on reduction, which living cells bring about.)

For data set [3], the system named is Leishmania donovani. Nature of the data set: Antileishmanial activity against Leishmania donovani MHOM/SD/00/1S-2D promastigotes incubated for 72 hrs by MTT assay. It counts as functional, organism-based. A digest of the protocol:
as §1

In data set [4] the test system is J774. Kind of data set: Cytotoxicity against mouse J774 cells incubated for 48 hrs by MTT assay. The format is cell-based. Conditions: J774, 48 h. A digest of the protocol: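 J774.1 cells grown in RPMI-1640 + 10% heat-inactivated FCS, 2 mM L-glutamine, penicillin-streptomycin, 37 °C, 5% CO2. Seeded at 10^5 cells/well and left overnight, then compound in fresh medium for 48 h. MTT 0.5 mg/ml final, 2 h; SDS 0.1% final, 2 h at 37 °C; read at 595 nm. Triplicate samples, ≥2 independent experiments; CC50 calculated.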

Data set [5] concerns Leishmania donovani. Nature of the data set: Antileishmanial activity against Leishmania donovani promastigotes harboring 3-Luc gene assessed as decrease in parasites viability using DMNEP-D-luciferin as substrate at 50 uM incubated for 10 mins by luminescence assay relative to control. It counts as functional. A digest of the protocol: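 3-Luc L. donovani promastigotes, episomally expressing cytoplasmic firefly luciferase and grown at 26 °C in RPMI 1640-modified medium + 10% HIFCS with G-418 (30 µg/ml). Assay: cells at 20 × 10^6/ml in HBSS-Glc with caged DMNPE-luciferin (50 µM final). Compound added once luminescence plateaued; luminescence followed over time, expressed as % of value at addition (100%). Luciferase inhibition controls run.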

Data set [6] relates to Leishmania donovani. Nature of the data set: Induction of mitochondrial dysfunction in Leishmania donovani MHOM/SD/00/1S-2D promastigotes as mitochondrial membrane potential at 50 uM incubated for 4 hrs by Rh123 staining based flow cytometry. It counts as functional, organism-based. (In general: Flow cytometry measures light scatter and fluorescence of single cells or particles in a stream.)

For data set [7], the system named is Leishmania donovani. Nature of the data set: Induction of plasma membrane permeabilization in Leishmania donovani MHOM/SD/00/1S-2D promastigotes at 50 uM by sytox green-based fluorescence assay. The format is functional, organism-based. A digest of the protocol:
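Promastigotes at 20×10^6 cells/ml in HBSS-Glc with SYTOX Green 1.0 μM final. Compound added after a stable baseline; fluorescence rise (ex 504/em 524 nm) monitored. Values given as percent of full permeabilization by 0.1% Triton X-100.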

Data set [8] concerns Leishmania donovani. Nature of the data set: Induction of mitochondrial dysfunction in Leishmania donovani MHOM/SD/00/1S-2D promastigotes as mitochondrial membrane potential at 25 uM incubated for 4 hrs by Rh123 staining based flow cytometry. It counts as functional, organism-based.
In data set [9] the test system is Leishmania donovani. Nature of the data set: Induction of morphological damage in Leishmania donovani MHOM/SD/00/1S-2D promastigotes assessed as increase in intracellular acidic pH at 5 uM pretreated with acridine orange followed by compound addition by acridine orange based fluorescence assay. It counts as functional, organism-based. A digest of the protocol:
(§2)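 Promastigotes at 40×10^6 cells/ml loaded with acridine orange 2 μM (5 min, 26 °C), washed and readjusted to the same density. Kinetic fluorescence (ex 488/em 530 nm) followed after adding compound 5 μM once the signal was stable. For confocal imaging, loaded cells were given compound 5 μM for 1 h, washed and immobilized on hydrogel; imaged at ex 488/em 650 nm.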

Data set [10] has as its system Leishmania donovani. Kind of data set: Induction of morphological damage in Leishmania donovani MHOM/SD/00/1S-2D promastigotes assessed as increase in intracellular acidic pH at 5 uM pretreated with acridine orange followed by compound addition and measured at 1 hr by acridine orange based confocal microscopic method. The format is functional, organism-based. A digest of the protocol: as §2

24 molecules from ChEMBL document CHEMBL4346674, “Structure-activity relationships and mechanistic studies of novel mitochondria-targeted, leishmanicidal derivatives of the 4-aminostyrylquinoline scaffold” (Eur J Med Chem, 2019) can be followed below.

Each structure is given as a SMILES string. Activity calls are given as the source filed them. The rule behind the calls is not given here. Bounds are passed on as bounds.

With `NCCCCNc1cc(/C=C/c2ccccc2)nc2ccccc12`, the selectivity ratio in [1] was less than 0.3. Besides, the IC50 (in general, the point on the concentration scale where inhibition reaches its midpoint) in data set [2] was more than 25 µM; in data set [3], 0.44 µM; in data set [4] it was 6.6 µM.
Taken in the same sequence, the figures for `Nc1cc(/C=C/c2ccccc2)nc2ccccc12` were 0.5, 8.9 µM, 0.5 µM and 4.4 µM.
In the case of `O=C(CN1CCCCC1)NCCNc1cc(/C=C/c2ccccc2)nc2ccccc12`, the selectivity ratio in data set [1] was 3.4. In addition, in [5], the Activity came to 46.4%. Besides, the outcome in [6] and in data set [8] was Active. Besides, the IC50 in data set [2] came out at 1.2 µM; in data set [3] it was 2.1 µM; in data set [4] it was 4.7 µM. Also, in [7], the outcome was inactive.
Turning to `O=C(CNc1ccc(Cl)cc1Cl)NCCNc1cc(/C=C/c2ccccc2)nc2ccccc12`, the selectivity ratio in data set [1] was more than 41.6. Besides, the IC50 was 1.2 µM in data set [2], 8.4 µM in [3] and more than 50 µM in data set [4].
Turning to `C(=C\c1ccc2ccccc2n1)/c1ccccc1`, the outcome in data set [9] and in data set [10] was inactive. The half-inhibitory concentration (IC50) in data set [2], in data set [3] and in data set [4] was more than 50 µM each time.
For `O=C(CN1CCCC1)NCCCCNc1cc(/C=C/c2ccccc2)nc2ccccc12`, the selectivity ratio in data set [1] came out at 1.4. Besides, the Activity in data set [5] worked out at 23.3%. The outcome in data set [6] and in [8] was Active. Besides, the IC50 in data set [2] stood at 5.3 µM; in [3], 0.2 µM; in data set [4], 7.1 µM. For the same molecule, the result in [7] was inactive.
Turning to `CN1CCN(CC(=O)NCCNc2cc(/C=C/c3ccccc3)nc3ccccc23)CC1`, the selectivity ratio in data set [1] is 9.7. Further, the Activity in data set [5] was 78.5%. The IC50 was determined as 3.5 µM in data set [2], 3.5 µM in data set [3] and 34 µM in data set [4]. In data set [7], the result was inactive.
Regarding `C(=C\c1cc(-c2c[nH]c3ccccc23)c2ccccc2n1)/c1ccccc1`, the selectivity ratio in [1] came to 4.1. For the same molecule, the Activity in [5] was determined as 64.6%. The IC50 in [2] was determined as 1 µM; in data set [3] it was 1.5 µM; in data set [4] it was 4.1 µM.
In the case of `O=C(CNc1ccc(Cl)cc1Cl)NCCCCNc1cc(/C=C/c2ccccc2)nc2ccccc12`, the selectivity ratio in [1] stood at 0.6. For the same molecule, the values for the IC50 in data set [2], in data set [3] and in data set [4] were 12.3 µM, 2.1 µM and 7.3 µM, respectively.
Regarding `O=C(CNc1ccccc1)NCCNc1cc(/C=C/c2ccccc2)nc2ccccc12`, the selectivity ratio in [1] was determined as 1.8. Further, the results for the IC50 in [2], in data set [3] and in data set [4] were 4.3 µM, 3.3 µM and 7.8 µM, respectively.
Take `O=C(CN1CCOCC1)NCCNc1cc(/C=C/c2ccccc2)nc2ccccc12`: the Activity in data set [5] stood at 79.8%. Besides, the IC50 in data set [2] was more than 25 µM; in data set [3], 1.3 µM; in data set [4] it was more than 50 µM. Further, the outcome in data set [7] was inactive.
Turning to `O=C(CNc1ccccc1)NCCCCNc1cc(/C=C/c2ccccc2)nc2ccccc12`, the selectivity ratio in data set [1] came to 0.48. Also, the 50% inhibitory concentration (IC50) in [2] was 6.9 µM; in data set [3], 1.6 µM; in data set [4] it was 3.3 µM.
In the case of `CC(=O)Nc1cc(/C=C/c2ccccc2)nc2ccccc12`, the selectivity ratio in data set [1] was more than 2.6. Besides, the IC50 in data set [2] was 9.5 µM; in data set [4], more than 25 µM.
In the case of `O=C(CN1CCCC1)NCCNc1cc(/C=C/c2ccccc2)nc2ccccc12`, in [1], the selectivity ratio turned out to be 13.9. Moreover, the Activity in data set [5] is 49.9%. Also, the IC50 in data set [2] was 0.9 µM; in data set [3] it was 2.1 µM; in [4], 12.5 µM. For the same molecule, in data set [7], the outcome was inactive.
As for `O=C(CN1CCN(c2ccccc2)CC1)NCCNc1cc(/C=C/c2ccccc2)nc2ccccc12`, in data set [1], the selectivity ratio turned out to be 3. Moreover, the IC50 was 1.5 µM in [2], 2.1 µM in [3] and 4.5 µM in data set [4].
In the same order, the values of `CC(C)(C)OC(=O)NCCCCNc1cc(/C=C/c2ccccc2)nc2ccccc12` are 0.8, 4.9 µM, 0.56 µM and 3.7 µM.
Regarding `CCN(CC)Cc1cc(Nc2cc(/C=C/c3ccccc3)nc3ccccc23)ccc1O`, the selectivity ratio in data set [1] amounted to 4.1. Moreover, in [5], the Activity is on record as 81.8%. Further, the half-inhibitory concentration (IC50) in data set [2] came out at 9 µM; in [3] it was 9.6 µM; in data set [4], 37 µM.
As to `CC(C)(C)OC(=O)NCCNc1cc(/C=C/c2ccccc2)nc2ccccc12`, in [1], the selectivity ratio was 1.5. In addition, the IC50 in data set [2] turned out to be 4.3 µM; in data set [3], 0.45 µM; in [4], 6.6 µM.
Take `CCOCC(=O)NCCCCNc1cc(/C=C/c2ccccc2)nc2ccccc12`: the selectivity ratio in data set [1] amounted to 1.6. Also, the IC50 in data set [2] worked out at 4.5 µM; in data set [3], 1.06 µM; in [4], 7.2 µM. Besides, the result in [7] was inactive.
As to `NCCNc1cc(/C=C/c2ccccc2)nc2ccccc12`, in data set [1], the selectivity ratio is less than 0.1. Further, the IC50 in data set [2] is more than 50 µM; in [3] it was 2.4 µM; in [4], 4.6 µM.
In the same order, the values of `CC(=O)N(C(C)=O)c1cc(/C=C/c2ccccc2)nc2ccccc12` are more than 1.86, 13.4 µM, 35.1 µM and more than 25 µM.
Take `CN(C)CC(=O)NCCNc1cc(/C=C/c2ccccc2)nc2ccccc12`: in data set [1], the selectivity ratio is 13.6. Moreover, in [5], the Activity is 62.7%. The IC50 in data set [2] turned out to be 1.1 µM; in [3], 1.6 µM; in data set [4] it was 15 µM. Further, the result in [7] was inactive.
`Cc1cc(N)c2ccccc2n1`: the IC50 in data set [2] was more than 50 µM; in data set [3] it was 10.9 µM; in data set [4], more than 50 µM.
In the case of `CCN(CC)CC(=O)NCCNc1cc(/C=C/c2ccccc2)nc2ccccc12`, in data set [1], the selectivity ratio was 0.8. In [5], the Activity is reported as 43.2%. Also, the IC50 in data set [2] was found to be 0.9 µM; in data set [3], 1.6 µM; in [4], 0.7 µM. In addition, the result in [7] was inactive.
